From ChEMBL document CHEMBL1141446, “Uncovering biosynthetic potential of plant-associated fungi: effect of culture conditions on metabolite production by Paraphaeosphaeria quadriseptata and Chaetomium chiversii” (J Nat Prod, 2007)
Activity calls are given as the source filed them. No cut-off for these calls is given here.

Key:
[1] = test system: NCI-H460; assay: Antiproliferative activity against human NCI-H460 cells by MTT assay; assay type: functional, cell-based
Summary of the method: (§1)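 Cells were exposed for 72 h to serial dilutions of test compound in RPMI 1640 supplemented with 10% fetal bovine serum. Viability was read by MTT assay, and IC50 was taken as the concentration giving 50% inhibition of proliferation/survival. A positive control was run alongside.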

[2] = test system: MCF7; assay: Antiproliferative activity against human MCF7 cells by MTT assay; assay type: functional, cell-based; summary of the method: as §1
[3] = test system: SF-268; assay: Antiproliferative activity against human SF268 cells by MTT assay; assay type: functional, cell-based; summary of the method: as §1
[4] = species: Mus musculus; assay: Induction of heat shock in mouse 3T3-Y9/B12 reporter cells at 5 uM by heat shock induction assay; assay type: functional

| IC50 [1] [nM] | IC50 [2] [nM] | Structure (SMILES) | IC50 [3] [nM] | Activity [4] |
| --- | --- | --- | --- | --- |
| 10 | – | COc1cccc2c1C(=O)c1c(O)c3c(c(O)c1C2=O)C[C@@](O)(C(=O)CO)C[C@@H]3O[C@H]1C[C@H](N)[C@H](O)[C@H](C)O1 [DOXORUBICIN] | – | – |
| 350 | 600 | C[C@@H]1C[C@H]2O[C@@H]2/C=C\C=C\C(=O)Cc2cc(O)cc(O)c2C(=O)O1 [MONOCILLIN I] | 720 | Active |
| 300 | 150 | C[C@@H]1C[C@H]2O[C@@H]2C[C@H](O)/C=C/C(=O)Cc2cc(O)cc(O)c2C(=O)O1 | 550 | Active |
| 500 | 400 | C[C@@H]1C[C@H]2O[C@@H]2CC/C=C/C(=O)Cc2cc(O)cc(O)c2C(=O)O1 [MONOCILLIN III] | 300 | Active |
| – | – | C[C@@H]1C[C@H]2O[C@@H]2/C=C\C=C\C(=O)Cc2c(Cl)c(O)cc(O)c2C(=O)O1 | – | Active |
